This passage reports IC50 results from ChEMBL document CHEMBL1250480, “Design, synthesis and qualitative structure-activity evaluations of novel hexahydropyrano[3,2-c][1,2]diazepin-3(4H)-one and tetrahydropyrano[3,2-b]pyrrol-2(1H)-one derivatives as anticancer agents” (Eur J Med Chem, 2010).

Molecules are shown by their SMILES.

Type in all cases: functional, cell-based
The subject of one assay is A549. Nature of the assay: Cytotoxicity against human A549 cells after 48 hrs by SRB assay. The following applies: A549, 48 h. In a few lines:
(§1)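 Cells grown in RPMI-1640 with 10% FBS and antibiotics at 37 °C, 5% CO2. Agents from fresh 1 mg/ml DMSO stocks were diluted in medium and applied for 48 h at 37 °C in triplicate wells. Cells were fixed with cold 50% TCA, stained with 0.4% SRB, and the dye solubilized in 10 mM Tris pH 10.5 before reading A570. IC50 is the concentration giving 50% reduction in net protein increase versus untreated cells, after blank correction. Values are the mean ± SEM of at least two independent runs.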
Background: The SRB assay estimates cell density from bound dye.

Another assay deals with HCT-116. Nature of the assay: Cytotoxicity against human HCT116 cells after 48 hrs by SRB assay. The following applies: HCT-116, 48 h. In a few lines: as §1
The next assay relates to SK-N-SH. Nature of the assay: Cytotoxicity against human SK-N-SH cells after 48 hrs by SRB assay. In a few lines:
as §1

Another assay concerns SK-BR-3. Nature of the assay: Cytotoxicity against human SK-BR-3 cells after 48 hrs by SRB assay. The following applies: SK-BR-3, 48 h. In a few lines:
as §1

In another assay the test system is DU-145. Nature of the assay: Cytotoxicity against human DU145 cells after 48 hrs by SRB assay. To be noted: DU-145, 48 h. In a few lines:
as §1

On to `COc1cc(OC)cc(N2NC3=CC[C@@H](OC)O[C@@]3(c3ccccc3)CCC2=O)c1`, for which the IC50 – broadly, the concentration that gives 50% inhibition – in the assay on A549 is 2.9 µM; in the assay with HCT-116 it was 2.1 µM; in the assay on SK-N-SH it was 3.2 µM; with SK-BR-3, 1.2 µM; in the assay on DU-145 it was 2.4 µM.
For `CO[C@@H]1CC=C2NN(c3ccc(C)cc3)C(=O)CC[C@]2(c2ccccc2)O1` the same measures were 3.17 µM, 2.5 µM, 1.7 µM, 2.7 µM and 2.2 µM.
With `CO[C@@H]1CC=C2NN(c3cc(Cl)cc(Cl)c3)C(=O)CC[C@]2(c2ccccc2)O1`, the IC50 in the assay with A549 was determined as 6.13 µM; in the assay with HCT-116, 6.52 µM; with SK-N-SH it was 7.11 µM; in the assay on SK-BR-3 it was 6.35 µM; with DU-145 it was 8.46 µM.
For `CO[C@@H]1CC=C2N(c3c[nH]c4ccccc34)C(=O)C[C@]2(c2ccccc2)O1` the same measures were 5.2 µM, 7.13 µM, 8.2 µM, 2.3 µM and 7.33 µM.
For `CO[C@@H]1CC=C2N(c3cc(Cl)cc(Cl)c3)C(=O)C[C@]2(c2ccccc2)O1` the same measures were 7.53 µM, 11.2 µM, 9.67 µM, 6.54 µM and 8.17 µM.
Turning to `CO[C@@H]1CC=C2N(c3ccc4[nH]ccc4c3)C(=O)C[C@]2(c2ccccc2)O1`, the IC50 with A549 came to 5.1 µM; in the assay with HCT-116, 5.3 µM; in the assay on SK-N-SH, 4.4 µM; in the assay with SK-BR-3 it was 1.3 µM; in the assay with DU-145, 4.1 µM.
For `CO[C@@H]1CC=C2N(c3ccc(C)cc3)C(=O)C[C@]2(c2ccccc2)O1` the same measures were 3.92 µM, 4.3 µM, 3.5 µM, 1.1 µM and 4.4 µM.
For `CO[C@@H]1CC=C2NN(c3c[nH]c4ccccc34)C(=O)CC[C@]2(c2ccccc2)O1` the same measures were 1.11 µM, 1.1 µM, 1 µM, 1.2 µM and 1.13 µM.
On to `CO[C@@H]1CC=C2NN(c3ccccn3)C(=O)CC[C@]2(c2ccccc2)O1`, for which the half-maximal inhibitory concentration (IC50) is 1.48 µM in the assay with A549; 1.4 µM in the assay with HCT-116; 2.1 µM in the assay on SK-N-SH; 1.12 µM with SK-BR-3; 1.29 µM in the assay on DU-145.
For `CO[C@@H]1CC=C2N(c3ccc([N+](=O)[O-])cc3)C(=O)C[C@]2(c2ccccc2)O1` the same measures were 7.15 µM, 8 µM, 9.4 µM, 6.3 µM and 8.1 µM.
For `CO[C@@H]1CC=C2N(c3ccccn3)C(=O)C[C@]2(c2ccccc2)O1` the same measures were 6.11 µM, 7.3 µM, 5.1 µM, 1.1 µM and 8.3 µM.
For `CO[C@@H]1CC=C2NN(c3ccc([N+](=O)[O-])cc3)C(=O)CC[C@]2(c2ccccc2)O1` the same measures were 9.49 µM, 8.7 µM, 7.3 µM, 7.7 µM and 9.2 µM.
In the case of `COc1ccc(N2NC3=CC[C@@H](OC)O[C@@]3(c3ccccc3)CCC2=O)cc1`, the IC50 in the assay on A549 is 5.1 µM; with HCT-116, 3.1 µM; with SK-N-SH it was 4.6 µM; in the assay with SK-BR-3, 2.4 µM; with DU-145, 4.1 µM.
For `COc1cc(OC)cc(N2C(=O)C[C@]3(c4ccccc4)O[C@H](OC)CC=C23)c1` the same measures were 4.11 µM, 6.1 µM, 7.2 µM, 1.1 µM and 6.1 µM.
